Measurements as given in ChEMBL document CHEMBL3808365, “Potent and Selective CK2 Kinase Inhibitors with Effects on Wnt Pathway Signaling in Vivo” (ACS Med Chem Lett, 2016).

How the values were obtained:
[1] = Aqueous solubility of the compound in phosphate buffer at pH 7.4 incubated for 24 hrs by LC/MS/MS method; type: physicochemical
[2] = Intrinsic clearance in human liver microsomes; type: ADME; settings: read-out: CLH
[3] = Intrinsic clearance in rat hepatocyte assessed per 10^6 cells; type: ADME, cell-based; settings: hepatocytes, read-out: CLH
[4] = molecular target: Voltage-gated inwardly rectifying potassium channel KCNH2 (Homo sapiens, UniProt Q12809); test: Inhibition of human ERG expressed in CHO cells by patch clamp assay; type: cell-based
[5] = molecular target: T1, Casein kinase II subunit alpha (Homo sapiens, UniProt P68400); test: Binding affinity to His-tagged recombinant human CK2alpha (6 to 335 residues) after 50 to 116.7 mins by surface plasmon resonance assay
[6] = Antiproliferative activity against human […] cells after 72 hrs by alamar blue assay; type: functional; settings: HCT-116, 72 h
[7] = Antiproliferative activity against human DLD1 cells after 72 hrs by alamar blue assay; type: functional; settings: DLD-1, 72 h
[8] = Antiproliferative activity against human SW620 cells after 72 hrs by alamar blue assay; type: functional; settings: SW-620, 72 h
Rattus norvegicus = test: AUC in rat at 10 mg/kg, po; type: ADME, organism-based; settings: in vivo
[9] = Fraction unbound in human plasma at 10 uM by equilibrium dialysis method; type: ADME, cell-free
Hepatocyte = test: Drug metabolism in rat hepatocytes assessed as oxidative demethylated metabolite formation; type: ADME, cell-based
Liver microsome [10] = test: Drug metabolism in rat liver microsomes in presence of ABT; type: ADME
Summary of the method: (§1)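 Metabolite formation studied in rat and human liver microsome incubations with ABT present, to probe oxidative clearance.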

Liver microsome [11] = test: Drug metabolism in human liver microsomes in presence of ABT; type: ADME; summary of the method: as §1
[12] = Inhibition of CK2 in mouse L-Wnt3a cells assessed as suppression of Wnt3a-mediated L S/L Super TOPFlash reporter gene transcription after 24 hrs; settings: L Wnt-3A
[13] = molecular target: T1, Casein kinase II subunit alpha; test: Inhibition of full length N-terminal 6xHis-tagged recombinant human CK2alpha expressed in fall armyworm Sf21 cells using BODIPY-FL-RRRDDDSDDD-CONH2 as substrate after 90 mins by mobility shift assay
Casein kinase II = Casein kinase II (Homo sapiens, UniProt P19784+P67870+P68400); test: Inhibition of CK2 in human DLD1 HA-myr-AKT1 cells assessed as suppression of AKTser129 phosphorylation after 3 to 24 hrs by Western blot analysis
Sequence of Casein kinase II (P67870 whole entry): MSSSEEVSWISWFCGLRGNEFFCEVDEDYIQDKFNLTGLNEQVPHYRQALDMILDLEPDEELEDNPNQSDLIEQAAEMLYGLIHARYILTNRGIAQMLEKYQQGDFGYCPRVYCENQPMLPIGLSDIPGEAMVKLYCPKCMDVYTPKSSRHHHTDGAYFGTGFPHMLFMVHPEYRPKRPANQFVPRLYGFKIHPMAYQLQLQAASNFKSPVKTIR
Sequence of Casein kinase II (P68400 whole entry): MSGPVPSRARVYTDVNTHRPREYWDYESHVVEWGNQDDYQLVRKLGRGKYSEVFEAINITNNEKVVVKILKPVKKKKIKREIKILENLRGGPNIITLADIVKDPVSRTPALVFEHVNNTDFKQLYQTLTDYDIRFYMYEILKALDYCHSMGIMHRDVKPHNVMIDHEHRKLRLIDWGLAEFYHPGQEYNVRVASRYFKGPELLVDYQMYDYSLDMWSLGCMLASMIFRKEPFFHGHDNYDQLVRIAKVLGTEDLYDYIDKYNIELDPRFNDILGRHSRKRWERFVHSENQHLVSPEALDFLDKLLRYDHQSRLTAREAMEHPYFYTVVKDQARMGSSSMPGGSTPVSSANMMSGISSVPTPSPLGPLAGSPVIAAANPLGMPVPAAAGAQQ
Sequence of Casein kinase II (P19784 whole entry): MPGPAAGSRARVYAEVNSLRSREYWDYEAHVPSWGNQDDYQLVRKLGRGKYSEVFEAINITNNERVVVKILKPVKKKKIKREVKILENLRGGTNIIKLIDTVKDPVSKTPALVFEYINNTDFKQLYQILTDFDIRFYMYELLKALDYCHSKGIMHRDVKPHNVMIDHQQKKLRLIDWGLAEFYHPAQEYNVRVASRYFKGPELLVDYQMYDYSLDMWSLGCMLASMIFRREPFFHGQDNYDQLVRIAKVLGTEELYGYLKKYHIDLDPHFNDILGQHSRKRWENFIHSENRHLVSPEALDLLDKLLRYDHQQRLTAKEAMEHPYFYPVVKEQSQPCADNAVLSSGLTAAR

T1 sequence (P68400 whole entry, the tested form may be a part): as the sequence (P68400 whole entry) above
Sequence of Voltage-gated inwardly rectifying potassium channel KCNH2 (Q12809 whole entry, the tested form may be a part): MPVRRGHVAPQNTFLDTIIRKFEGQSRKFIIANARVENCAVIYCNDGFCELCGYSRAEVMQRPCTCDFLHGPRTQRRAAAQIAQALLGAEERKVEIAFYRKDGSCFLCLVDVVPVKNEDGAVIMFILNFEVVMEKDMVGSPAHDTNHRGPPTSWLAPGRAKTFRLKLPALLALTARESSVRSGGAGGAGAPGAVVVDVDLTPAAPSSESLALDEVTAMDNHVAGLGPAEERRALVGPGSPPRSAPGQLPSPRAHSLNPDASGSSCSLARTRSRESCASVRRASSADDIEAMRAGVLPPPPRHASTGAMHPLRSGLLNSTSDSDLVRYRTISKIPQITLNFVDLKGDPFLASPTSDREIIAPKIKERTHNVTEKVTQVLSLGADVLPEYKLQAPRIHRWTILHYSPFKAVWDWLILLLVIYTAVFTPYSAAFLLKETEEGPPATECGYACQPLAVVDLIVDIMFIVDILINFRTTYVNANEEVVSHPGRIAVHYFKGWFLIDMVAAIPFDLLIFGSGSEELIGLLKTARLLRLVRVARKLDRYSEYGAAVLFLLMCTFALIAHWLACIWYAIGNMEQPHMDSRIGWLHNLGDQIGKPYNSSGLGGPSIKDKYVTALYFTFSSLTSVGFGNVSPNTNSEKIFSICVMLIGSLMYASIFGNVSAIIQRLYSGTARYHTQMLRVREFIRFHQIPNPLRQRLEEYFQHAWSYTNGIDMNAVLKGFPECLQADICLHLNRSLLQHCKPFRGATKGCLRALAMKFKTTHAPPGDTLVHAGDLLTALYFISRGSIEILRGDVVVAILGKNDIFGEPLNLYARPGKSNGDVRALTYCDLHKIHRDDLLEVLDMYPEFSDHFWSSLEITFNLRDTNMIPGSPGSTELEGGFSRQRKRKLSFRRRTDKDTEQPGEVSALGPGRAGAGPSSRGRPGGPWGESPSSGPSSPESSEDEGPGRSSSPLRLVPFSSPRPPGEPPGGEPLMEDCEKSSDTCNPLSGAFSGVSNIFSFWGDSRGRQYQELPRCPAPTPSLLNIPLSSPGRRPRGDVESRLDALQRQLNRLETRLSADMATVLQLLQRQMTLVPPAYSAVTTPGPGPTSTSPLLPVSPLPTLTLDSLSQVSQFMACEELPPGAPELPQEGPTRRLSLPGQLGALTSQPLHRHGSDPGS

solubility at 24 h [1]: > 1000 µM | microsomal CLint [2]: 9 µL/min/mg | hepatocyte CLint [3]: 32 µL/min/1e6 cells | Kd [5]: 0.0482 nM | AUC (Rattus norvegicus): 0.36 µM·h | fraction unbound at 10 µM [9]: 0.26 | Drug metabolism (Hepatocyte): metabolite_detected | Drug metabolism (Liver microsome [10]): metabolite_notdetected | Drug metabolism (Liver microsome [11]): metabolite_notdetected | IC50 [12]: 75 nM | IC50 [13]: < 3 nM | IC50 (Casein kinase II): 1 nM
SMILES: CC(=O)Nc1cc(Nc2cc(NC3CC3)n3ncc(C#N)c3n2)ccc1N(C)CCN(C)C
IC50 [4]: 4000 nM | GI50 [6]: 30 nM | GI50 [7]: 80 nM | GI50 [8]: 30 nM
